{
  "source": "paper PMC9323481",
  "about": "(Diabetes, Obesity & Metabolism, 2022)",
  "type_in_all_cases": "in vivo, human",
  "key": {"[1]": {"tested_on": "patients with type 2 diabetes and CKD", "test": "Clinical chemistry and eGFR percent change", "details": "baseline to day 32"}, "[2]": {"tested_on": "patients with type 2 diabetes and CKD", "test": "Supine blood pressure and heart rate", "in_short": "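Vital signs, blood pressure and 24-h pulse rate were safety endpoints, taken as change from baseline. Randomized double-blind design: once-daily morning s.c. test compound titrated 50 μg (4 days), 100 μg (7 days), 200 μg (7 days), 300 μg (14 days), or placebo for 32 days. ANCOVA with baseline as covariate, as-treated population.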"}, "[3]": {"tested_on": "patients with type 2 diabetes and CKD", "test": "Fasting plasma glucose and HbA1c", "details": "s.c. once daily, 50-300 μg; for Change in LS mean fasting plasma glucose from baseline to day 32: 32 days"}, "[4]": {"tested_on": "patients with type 2 diabetes and CKD", "test": "Continuous glucose monitoring", "in_short": "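Double-blind, placebo-controlled, once-daily s.c. dosing titrated 50→100→200→300 μg over 32 days. Continuous glucose monitoring gave the percentage of time with interstitial glucose in the target range of 70-180 mg/dl (3.9-10 mmol/L) over a 7-day period, at baseline and in the final week of treatment. Change analysed by Wilcoxon rank-sum test, intent-to-treat population.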"}, "[5]": {"tested_on": "patients with type 2 diabetes and CKD on insulin ≥20 units per day", "test": "Total daily insulin dose", "details": "participants on insulin ≥20 units per day; range –194, 20; placebo 0.0, p = .073", "in_short": "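Exploratory endpoint: change in total daily insulin dose from baseline to end of dosing, in participants on ≥20 units/day. Randomization was stratified by insulin dose (≥20 vs <20 units/day). Dosing was once-daily s.c., titrated 50-300 μg over 32 days, against placebo. Analysed by two-sample t-test with unequal variance and Satterthwaite approximation.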"}, "[6]": {"tested_on": "patients with type 2 diabetes and CKD", "test": "Immunogenicity", "details": "serum anti-drug antibody", "in_short": "(§1)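 Secondary endpoints of a 32-day trial: once-daily morning s.c. dosing titrated through 50 μg for 4 days, 100 μg for 7 days, 200 μg for 7 days and 300 μg for 14 days. Pharmacokinetic parameters and anti-drug antibody titre were summarized with descriptive statistics only.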"}, "Pharmacokinetics": {"test": "Pharmacokinetics", "details": "repeat daily s.c. administration 50-300 μg; plasma", "in_short": "as §1"}, "[7]": {"tested_on": "patients with type 2 diabetes and CKD", "test": "Bodyweight", "details": "p < .001", "in_short": "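Randomized 1:1, double-blind; test compound or placebo given s.c. once daily each morning. Test compound dose titration: 50 μg for 4 days, 100 μg for 7 days, 200 μg for 7 days, then 300 μg for 14 days. Percentage and absolute change in bodyweight from baseline, intent-to-treat population. ANCOVA with treatment as fixed factor and baseline as covariate.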"}, "[8]": {"tested_on": "patients with type 2 diabetes and CKD", "test": "UACR and eGFR", "in_short": "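Exploratory endpoints: change from baseline in mean urinary albumin-to-creatinine ratio (UACR) and eGFR. Dosing was randomized, double-blind, once-daily s.c., titrated 50-300 μg over 32 days, against placebo. Change in UACR was analysed by t-test with unequal variance. Continuous endpoints were analysed by ANCOVA with baseline as covariate, intent-to-treat population.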"}, "[9]": {"tested_on": "patients with type 2 diabetes and CKD", "test": "Treatment-emergent adverse events", "in_short": "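Incidence of adverse events and serious adverse events during 32 days of once-daily s.c. dosing (titrated 50→100→200→300 μg) or placebo. Clinically significant hypoglycaemia was defined as capillary or venous plasma glucose <54 mg/dl (3.0 mmol/L). Safety analyses used the as-treated population with descriptive statistics.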"}},
  "data": [
    {"substance": "cotadutide", "values": [
      {"measurement": "Trends or shifts from baseline in serum chemistry", "setting": "[1]", "result": "no clinically meaningful trends or shifts"},
      {"measurement": "Increase in LS mean heart rate from baseline to day 32", "setting": "[2]; placebo 3.14, p < .001", "result": 14.13, "unit": "beats per minute"},
      {"measurement": "Increase in LS mean supine diastolic blood pressure from baseline to day 32", "setting": "[2]; placebo 3.40, p = .421", "result": 0.57, "unit": "mmHg"},
      {"measurement": "Increase in LS mean supine systolic blood pressure from baseline to day 32", "setting": "[2]; placebo 8.69, p = .144", "result": 1.44, "unit": "mmHg"},
      {"measurement": "Change in LS mean fasting plasma glucose from baseline to day 32", "setting": "[3]; placebo 0.03", "result": 1.09, "unit": "mmol/L"},
      {"measurement": "Change in LS mean fasting plasma glucose from baseline to day 32", "setting": "[3]; placebo +0.60, p = .089", "result": "–19.55 mg/dl"},
      {"measurement": "Change in LS mean HbA1c from baseline to day 32", "setting": "[3]; placebo +0.01%, p < .001", "result": "–0.65%"},
      {"measurement": "Mean percentage of time within target range over a 7-day period", "setting": "[4]; 100 μg dose period, placebo 48.57%", "result": 75.82, "unit": "%"},
      {"measurement": "Mean percentage of time within target range over a 7-day period", "setting": "[4]; 200 μg dose period, placebo 54.99%", "result": 78.69, "unit": "%"},
      {"measurement": "Mean percentage of time within target range over a 7-day period", "setting": "[4]; 300 μg dose period, placebo 40.66%", "result": 78.18, "unit": "%"},
      {"measurement": "Time in clinically significant hypoglycaemia (glucose <54 mg/dl or <3.0 mmol/L)", "setting": "[4]; CGM, entire dosing period, placebo 0.66%, p = .010", "result": 2.01, "unit": "%"},
      {"measurement": "Time in hypoglycaemia (glucose <70 mg/dl or <3.9 mmol/L)", "setting": "[4]; CGM, entire dosing period, placebo 2.73%, p = .061", "result": 6.07, "unit": "%"},
      {"measurement": "Time in hyperglycaemia (glucose >180 mg/dl or 10 mmol/L)", "setting": "[4]; CGM, entire dosing period, placebo 37.39%, p = .001", "result": 10.50, "unit": "%"},
      {"measurement": "Median absolute change in total daily insulin dose from baseline to day 32", "setting": "[5]", "result": "–16.0 units per day"},
      {"measurement": "Treatment-boosted ADA response", "setting": "[6]", "result": "No participants"},
      {"measurement": "Exposure at Ctrough with dose", "setting": "Pharmacokinetics", "result": "linear increased exposure"},
      {"measurement": "LS mean change in absolute bodyweight from baseline to day 33", "setting": "[7]; 90% CI –4.2, –2.62, placebo –0.13 kg", "result": "–3.41 kg"},
      {"measurement": "LS mean percentage change in bodyweight from baseline to day 33", "setting": "[7]; 90% CI –4.55, –2.83, placebo –0.21%", "result": "–3.69%"},
      {"measurement": "LS mean change in eGFR", "setting": "[8]; 90% CI –1.29, 3.62, placebo –1.10, p = .268", "result": 1.17, "unit": "ml/min/1.73 m^2"},
      {"measurement": "Change in LS mean UACR from baseline to day 33", "setting": "[8]; all participants, placebo 5.43%, not significant", "result": "–7.65%"},
      {"measurement": "Mild/moderate adverse events, participants", "setting": "[9]; abstract, placebo 35.0%", "result": 71.4, "unit": "%"},
      {"measurement": "Treatment-emergent adverse event: Any", "setting": "[9]; n = 21, as-treated, placebo 13 (65.0)", "result": "20 (95.2) n (%)"},
      {"measurement": "Treatment-emergent adverse event: Hypoglycaemia", "setting": "[9]; n = 21, clinically significant, capillary or venous plasma glucose <54 mg/dl (3.0 mmol/L), placebo 1 (5.0)", "result": "3 (14.3) n (%)"},
      {"measurement": "Treatment-emergent adverse event: Decreased appetite", "setting": "[9]; n = 21, placebo 0", "result": "3 (14.3) n (%)"},
      {"measurement": "Treatment-emergent adverse event: Diarrhoea", "setting": "[9]; n = 21, placebo 0", "result": "5 (23.8) n (%)"},
      {"measurement": "Treatment-emergent adverse event: Flatulence", "setting": "[9]; n = 21, placebo 0", "result": "2 (9.5) n (%)"},
      {"measurement": "Treatment-emergent adverse event: Leading to death (no. patients)", "setting": "[9]; n = 21, placebo 0", "result": "1 (4.8) n (%)"},
      {"measurement": "Treatment-emergent adverse event: Serious related to cotadutide", "setting": "[9]; n = 21, placebo 0", "result": "1 (4.8) n (%)"},
      {"measurement": "Treatment-emergent adverse event: Dizziness", "setting": "[9]; n = 21, placebo 1 (5.0)", "result": "2 (9.5) n (%)"},
      {"measurement": "Treatment-emergent adverse event: Dyspepsia", "setting": "[9]; n = 21, placebo 1 (5.0)", "result": "5 (23.8) n (%)"},
      {"measurement": "Treatment-emergent adverse event: Leading to study discontinuation (no. patients)", "setting": "[9]; n = 21, placebo 1 (5.0)", "result": "2 (9.5) n (%)"},
      {"measurement": "Treatment-emergent adverse event: Vomiting", "setting": "[9]; n = 21, placebo 1 (5.0)", "result": "6 (28.6) n (%)"},
      {"measurement": "Treatment-emergent adverse event: Headache", "setting": "[9]; n = 21, placebo 2 (10.0)", "result": "2 (9.5) n (%)"},
      {"measurement": "Treatment-emergent adverse event: Nasopharyngitis", "setting": "[9]; n = 21, placebo 2 (10.0)", "result": "3 (14.3) n (%)"},
      {"measurement": "Treatment-emergent adverse event: Serious (no. patients)", "setting": "[9]; n = 21, placebo 2 (10.0)", "result": "2 (9.5) n (%)"},
      {"measurement": "Treatment-emergent adverse event: Nausea", "setting": "[9]; n = 21, placebo 4 (20.0)", "result": "9 (42.9) n (%)"},
      {"measurement": "Treatment-emergent adverse event: Any related to cotadutide", "setting": "[9]; n = 21, placebo 7 (35.0)", "result": "15 (71.4) n (%)"},
      {"measurement": "AEs of severe hypoglycaemia", "setting": "[9]; whole study", "result": "no recorded AEs"}
    ]}
  ]
}
